Activity calls are given as the source filed them. No cut-off for these calls is given here.
Experiments:
[1] = Toxicity in albino rat assessed as survival at 100 mg/kg, po; assay type: organism-based; parameters: dose 100 mg/kg, route oral; details: in vivo, read-out: Activity
Procedure, shortened: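 Albino rats were dosed orally in the carrageenin hind-paw oedema study. Survival was recorded, and animals were examined macroscopically and by autopsy.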

[2] = Antioxidant activity assessed as inhibition microsomal lipid peroxidation at 200 ug/ml by thiobarbituric acid test; assay type: functional; details: Microsome
Procedure, shortened: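 Microsomal lipid peroxidation was measured with compound at 200 µg/mL and read as nmol MDA formed per mg protein. α-Tocopherol at 100 µg/mL was the standard. Values are mean SD of six.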

[3] = Antioxidant activity assessed as inhibition of xanthine-xanthine oxidase generated superoxide anion radical production assessed as formazone formation at 200 ug/ml after 30 mins by spectrophotometric analysis; assay type: functional
Procedure, shortened: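 Superoxide generation was run with and without compound at 200 µg/mL. Fractions were sonicated in phosphate buffer, and mixtures were incubated at 37 °C for 30 min. The reaction was stopped with glacial acetic acid, and formazone formed was measured spectrophotometrically. Allopurinol was the standard, and values are mean SD of six.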

[4] = test system: Rattus norvegicus; assay: Antiinflammatory activity in albino rat assessed as inhibition of carrageenin-induced paw oedema at 100 mg/kg, po after 3 hrs by plethysmographic analysis relative to control; assay type: functional
Procedure, shortened: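 Rats received 100 mg/kg po. Oedema was induced by subplantar injection of 0.1 ml of 1% carrageenin into one hind paw. Paw volume was measured plethysmographically immediately after the injection and at 3 h. The volume difference gave the oedema, and percent inhibition was calculated against the control group. Ibuprofen was the reference at an equivalent dose.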

[5] = test system: Rattus norvegicus; assay: Toxicity in albino rat at 100 mg/kg, po by macroscopic analysis; details: in vivo
[6] = test system: Rattus norvegicus; assay: Toxicity in albino rat at 100 mg/kg, po by autopsy; assay type: organism-based; parameters: dose 100 mg/kg, route oral; details: in vivo
[7] = Antioxidant activity assessed as inhibition non-enzymatic reactants generated hydroxyl radical production at 200 ug/ml after 90 mins by spectrophotometry; assay type: functional
Procedure, shortened: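 Hydroxyl radicals were generated non-enzymatically from deoxyribose (2.8 mM), FeSO4·7H2O (2 mM), sodium ascorbate (2.0 mM) and H2O2 (2.8 mM) in 50 mM KH2PO4 buffer, pH 7.4. Final volume was 2.5 mL, with or without test compound at 200 µg/mL. Mixtures were incubated at 37 °C for 90 min, MDA formed was measured, and mannitol was the standard. Values are mean SD of six.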

[8] = Antioxidant activity assessed as inhibition microsomal lipid peroxidation at 100 ug/ml by thiobarbituric acid test; assay type: functional; details: Microsome
[9] = Antiinflammatory activity in whole blood assessed as inhibition of LPS-induced TNFalpha production at 200 ug/ml; assay type: functional
[10] = Antiinflammatory activity in whole blood assessed as inhibition of LPS-induced TNFalpha production at 400 ug/ml; assay type: functional
[11] = Antiinflammatory activity in whole blood assessed as inhibition of LPS-induced TNFalpha production; assay type: functional, tissue-based
[12] = Antioxidant activity assessed as inhibition non-enzymatic reactants generated hydroxyl radical production at 100 ug/ml after 90 mins by spectrophotometry; assay type: functional
[13] = Antioxidant activity assessed as inhibition of xanthine-xanthine oxidase generated superoxide anion radical production assessed as formazone formation at 20 ug/ml after 30 mins by spectrophotometric analysis; assay type: functional
Procedure, shortened: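 Reaction mixtures in phosphate buffer incubated at 37 °C for 30 min, then stopped with 0.5 mL glacial acetic acid. Superoxide quantified as formazone formed (nmol/min), read spectrophotometrically. Mean SD of six values.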

In the case of CCOC(=O)c1cc2cc(/C=C/C(=O)c3cccs3)c3c(ccc4c(C)cc(=O)oc43)c2oc1=O, the survival [1] was 80%, the inhibition [2] was 27% and the inhibition [3] was 24%. For the same compound, the inhibition in vivo at 100 mg/kg [4] was 8.77%, the Activity [5] was “Non-toxic” and the Activity [6] was “Non-toxic”. It also gave an inhibition [7] of 26%.

Compound Cc1c(C)c2c(c(C)c1O)CC[C@@](C)(CCC[C@H](C)CCC[C@H](C)CCCC(C)C)O2 has an inhibition [8] of 41%.

With CCOC(=O)c1cc2cc(/C=C/C(=O)c3ccco3)c3c(ccc4c(C)cc(=O)oc43)c2oc1=O the survival [1] was 80%, the inhibition [2] was 24% and the inhibition [3] was 30%. For the same compound, the inhibition in vivo at 100 mg/kg [4] was 13%, the Activity [5] was “Non-toxic” and the Activity [6] was “Non-toxic”. For the same compound, the inhibition [7] was 21%.

In the case of CCOC(=O)c1cc2cc(/C=C/C(=O)c3ccccc3)c3c(ccc4c(C)cc(=O)oc43)c2oc1=O, the inhibition [4] was “inactive”.

With CC(C)Cc1ccc(C(C)C(=O)O)cc1 (stereo unspecified) [IBUPROFEN] the inhibition in vivo at 100 mg/kg [4] was 59.5%.

For COC(=O)c1cc2cc(/C=C/C(=O)c3cccs3)c3c(ccc4c(C)cc(=O)oc43)c2oc1=O, the survival [1] was 80%, the inhibition in vivo at 100 mg/kg [4] was 3.5% and the Activity [5] was “Non-toxic”. For the same compound, the Activity [6] was “Non-toxic”.

CC(=O)c1cc2cc(/C=C/C(=O)c3ccc(C)cc3)c3c(ccc4c(C)cc(=O)oc43)c2oc1=O gave an inhibition in vivo at 100 mg/kg [4] of 29%, an inhibition at 200 µg/mL [9] of 33% and an inhibition at 400 µg/mL [10] of 47%. For the same compound, the inhibition [11] was “Dose-dependent effect”.

Work on OC[C@@H](O)[C@@H](O)[C@H](O)[C@H](O)CO yielded an inhibition [12] of 40%.

In the case of COC(=O)c1cc2cc(/C=C/C(=O)c3ccco3)c3c(ccc4c(C)cc(=O)oc43)c2oc1=O, the inhibition [4] was “inactive”.

Oc1ncnc2[nH]ncc12 gave an inhibition [13] of 42%.

With CCOC(=O)c1cc2cc(/C=C/C(=O)c3ccc(C)cc3)c3c(ccc4c(C)cc(=O)oc43)c2oc1=O the inhibition [4] was “inactive”.

For COC(=O)c1cc2cc(/C=C/C(=O)c3ccccc3)c3c(ccc4c(C)cc(=O)oc43)c2oc1=O, the inhibition [2] was 23%, the inhibition [3] was 29% and the inhibition in vivo at 100 mg/kg [4] was 33%. For the same compound, the inhibition at 200 µg/mL [9] was 4%, the inhibition at 400 µg/mL [10] was 21% and the inhibition [7] was 27%. The inhibition [11] was “Dose-dependent effect”.

With COC(=O)c1cc2cc(/C=C/C(=O)c3ccc(C)cc3)c3c(ccc4c(C)cc(=O)oc43)c2oc1=O the inhibition [4] was “inactive”.

Compound CC(=O)c1cc2cc(/C=C/C(=O)c3ccco3)c3c(ccc4c(C)cc(=O)oc43)c2oc1=O has an inhibition in vivo at 100 mg/kg [4] of 26%, an inhibition at 200 µg/mL [9] of 25% and an inhibition at 400 µg/mL [10] of 43%. The inhibition [11] was “Dose-dependent effect”.
